Experimental data from ChEMBL document CHEMBL3745677, “Discovery of 6-(4-{[5-Cyclopropyl-3-(2,6-dichlorophenyl)isoxazol-4-yl]methoxy}piperidin-1-yl)-1-methyl-1H-indole-3-carboxylic Acid: A Novel FXR Agonist for the Treatment of Dyslipidemia” (J Med Chem, 2015).

What was measured:
[1] = AUC (0 to 24 hrs) in Sprague-Dawley rat at 1 mg/kg, iv by LC-MS/MS analysis; format: ADME, organism-based; set-up: dose 1 mg/kg, time < 24 hr, route intravenous; settings: in vivo
Summary of the method: (§1)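 Sprague Dawley rats, Beagle dogs and Cynomolgus monkeys were dosed IV at 1 mg/kg (rat, dog) or 0.91 mpk (monkey) in 5% Solutol/5% EtOH in saline. Oral/nasogastric dosing was 3 mpk in 1.0% CMC/0.25% PS80/0.05% antifoam in purified water. Samples were processed to plasma and analysed by LC-MS/MS; values are mean ± SD, N=2-3.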

[2] = Volume of distribution at steady state in Sprague-Dawley rat at 1 mg/kg, iv by LC-MS/MS analysis; format: ADME, organism-based; settings: in vivo, read-out: Vdss
Summary of the method: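 Intravenous dose given in 5% Solutol / 5% EtOH in saline (1 mg/kg rat and dog, 0.91 mpk monkey). Plasma samples collected and analyzed by LC-MS/MS; parameters reported as mean ± SD, N=2-3.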

[3] = Cmax in Sprague-Dawley rat at 3 mg/kg, po by LC-MS/MS analysis; format: ADME, organism-based; set-up: dose 3 mg/kg, route oral; settings: in vivo; summary of the method: as §1
[4] = target: T1, Mineralocorticoid receptor (Homo sapiens, UniProt P08235); experiment: Agonist activity at mineralocorticoid receptor (unknown origin) expressed in HEK293 cells assessed as transcriptional activation; format: cell-based
T1 sequence (P08235 whole entry): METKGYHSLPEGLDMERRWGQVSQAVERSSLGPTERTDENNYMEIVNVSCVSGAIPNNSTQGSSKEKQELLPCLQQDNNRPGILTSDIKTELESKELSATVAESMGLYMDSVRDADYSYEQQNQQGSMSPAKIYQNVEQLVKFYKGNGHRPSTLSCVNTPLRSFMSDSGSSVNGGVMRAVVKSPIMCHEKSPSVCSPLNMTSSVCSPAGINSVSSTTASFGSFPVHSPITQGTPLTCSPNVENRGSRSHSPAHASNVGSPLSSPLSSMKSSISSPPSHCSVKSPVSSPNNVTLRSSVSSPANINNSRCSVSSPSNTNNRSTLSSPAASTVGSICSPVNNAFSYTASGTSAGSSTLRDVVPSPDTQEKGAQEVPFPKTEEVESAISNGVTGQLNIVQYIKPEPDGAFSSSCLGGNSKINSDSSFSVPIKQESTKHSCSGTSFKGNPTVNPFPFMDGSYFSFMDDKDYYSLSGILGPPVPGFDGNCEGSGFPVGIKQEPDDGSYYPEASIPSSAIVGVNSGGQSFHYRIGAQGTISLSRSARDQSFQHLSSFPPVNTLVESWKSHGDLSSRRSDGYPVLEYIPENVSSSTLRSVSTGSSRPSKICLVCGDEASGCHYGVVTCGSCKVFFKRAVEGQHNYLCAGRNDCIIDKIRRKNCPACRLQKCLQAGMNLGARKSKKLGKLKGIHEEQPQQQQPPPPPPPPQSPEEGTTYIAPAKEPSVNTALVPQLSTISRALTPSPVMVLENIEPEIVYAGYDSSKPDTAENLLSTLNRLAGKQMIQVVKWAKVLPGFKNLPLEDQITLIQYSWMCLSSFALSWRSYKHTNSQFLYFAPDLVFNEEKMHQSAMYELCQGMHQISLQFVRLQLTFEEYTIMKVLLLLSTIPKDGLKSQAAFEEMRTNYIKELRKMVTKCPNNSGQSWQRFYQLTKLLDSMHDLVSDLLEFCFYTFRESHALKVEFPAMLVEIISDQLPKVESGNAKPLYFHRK

Mus musculus [5] = experiment: Antidyslipidemic activity in western-diet fed mouse expressing LDL-receptor (-/-) assessed as decrease in triglyceride level at 3 mg/kg qd for a week administered via gavage […]; format: functional; settings: po
Summary of the method: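 Male LDLR null mice, six per group, were gavaged once daily for one week with compound (in situ sodium salt) or vehicle (5% Solutol, 5% EtOH, 1% wt/v CMC) at 5 mL/kg. On day 7 they were bled by cardiac puncture under CO2 anaesthesia. Serum cholesterol and triglycerides were measured enzymatically on a clinical chemistry analyser (mean ± SD, n=6). ED50 was obtained by nonlinear regression.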

Mus musculus [6] = experiment: Antidyslipidemic activity in western-diet fed mouse expressing LDL-receptor (-/-) assessed as decrease in very-low density lipoprotein level at 1 mg/kg qd for a week administered via gavage by FPLC analysis; format: functional; settings: po
Summary of the method: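 LDLR null male mice, six per group, were dosed by gavage once daily for one week (vehicle 5% Solutol, 5% EtOH, 1% wt/v CMC; 5 mL/kg). Serum was collected by cardiac puncture on day 7 under CO2 anaesthesia. Pooled serum from each treatment group was fractionated by FPLC to quantify VLDL and LDL.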

[7] = AUC (0 to 24 hrs) in cynomolgus monkey at 3 mg/kg, po by LC-MS/MS analysis; format: ADME, organism-based, Macaca fascicularis; set-up: time < 24 hr, dose 3 mg/kg, route oral; settings: in vivo; summary of the method: as §1
[8] = Terminal half life in cynomolgus monkey at 3 mg/kg, po by LC-MS/MS analysis; format: ADME, organism-based, Macaca fascicularis; settings: in vivo, read-out: beta t1/2 (converted)
Summary of the method: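 Oral/nasogastric dosing at 3 mpk in 1.0% CMC/0.25% PS80/0.05% antifoam in purified water. Plasma samples collected and analyzed by LC-MS/MS; parameters reported as mean ± SD, N=2-3.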

Androgen receptor = target: T2, Androgen receptor (Homo sapiens, UniProt P10275); experiment: Agonist activity at androgen receptor (unknown origin) expressed in HEK293 cells assessed as transcriptional activation; format: cell-based
T2 sequence (P10275 whole entry): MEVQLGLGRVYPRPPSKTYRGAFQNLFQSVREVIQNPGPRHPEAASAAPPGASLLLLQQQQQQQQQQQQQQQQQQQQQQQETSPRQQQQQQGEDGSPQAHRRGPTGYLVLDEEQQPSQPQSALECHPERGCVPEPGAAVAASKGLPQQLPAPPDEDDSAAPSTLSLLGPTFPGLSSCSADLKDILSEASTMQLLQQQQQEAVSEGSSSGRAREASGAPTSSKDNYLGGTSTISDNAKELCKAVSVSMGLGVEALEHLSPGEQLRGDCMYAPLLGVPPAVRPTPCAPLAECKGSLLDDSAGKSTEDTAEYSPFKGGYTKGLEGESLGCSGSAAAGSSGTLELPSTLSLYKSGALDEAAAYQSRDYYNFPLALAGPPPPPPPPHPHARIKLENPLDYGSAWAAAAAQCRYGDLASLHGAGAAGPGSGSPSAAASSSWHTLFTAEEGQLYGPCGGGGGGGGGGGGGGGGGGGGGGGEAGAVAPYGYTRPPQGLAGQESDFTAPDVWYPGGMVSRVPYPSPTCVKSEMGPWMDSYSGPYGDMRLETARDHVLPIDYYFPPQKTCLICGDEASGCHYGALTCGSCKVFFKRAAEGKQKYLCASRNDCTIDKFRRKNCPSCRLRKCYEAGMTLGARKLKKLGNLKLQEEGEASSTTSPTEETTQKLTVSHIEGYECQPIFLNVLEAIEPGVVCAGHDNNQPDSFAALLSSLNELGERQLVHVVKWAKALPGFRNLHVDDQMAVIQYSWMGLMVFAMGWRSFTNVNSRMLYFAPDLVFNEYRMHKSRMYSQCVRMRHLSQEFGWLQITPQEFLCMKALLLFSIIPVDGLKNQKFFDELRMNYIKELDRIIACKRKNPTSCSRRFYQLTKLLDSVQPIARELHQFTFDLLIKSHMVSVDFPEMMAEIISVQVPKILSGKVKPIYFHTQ

AUC(0-t) at 24 h [1]: 577 ng·h/mL
Vd [2]: 1.24 L/kg
Cmax [3]: 130 ng/mL
EC50 [4]: > 10 µM
AUC(0-t) at 24 h [7]: 1810 ng·h/mL
half-life [8]: 9 h
EC50 (Androgen receptor): > 10 µM
Compound: Cn1cc(C(=O)O)c2ccc(N3CCC(OCc4c(-c5c(Cl)cccc5Cl)noc4C4CC4)CC3)cc21 [TERN-101]
inhibition in vivo at 3 mg/kg (Mus musculus [5]): 46%
inhibition in vivo at 1 mg/kg (Mus musculus [6]): 59%
